Experimental data: ChEMBL document CHEMBL1125135, “Synthesis and central nervous system actions of thyrotropin-releasing hormone analogues containing a dihydroorotic acid moiety” (J Med Chem, 1990)
Active and inactive are the calls of the source. No cut-off for these calls is given here.

What was measured:
Mus musculus [1] = assay: Toxicity and mortality indicates the number of dead animals / number of animals used at dose of 500 mg/kg by administering intravenously (iv) in 3 mice.; assay type: organism-based; design: dose 500 mg/kg, route intravenous; details: in vivo
Outline: (§1)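 Acute toxicity in male Std/ddY mice (26-28 g), three to 10 per group. Compound dissolved in physiological saline and given as a single iv dose of 500 mg/kg. Animals observed for 1 week at 23-24 °C. Mortality recorded as dead/used.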

Mus musculus [2] = assay: (§2) Effect on pentobarbitol anesthesia (antagonist activity) in mice by intravenous (iv) administration relative to TRH; assay type: functional
Outline: (§3)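 Mouse CNS assay run by the method of an earlier report. Potency ratio to TRH derived from dose-response data by parallel line assay.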

Mus musculus [3] = assay: (§4) Effect on reserpine-induced hypothermia (antagonist activity) in mice by intraperitoneal (ip) administration relative to TRH; assay type: functional; outline: as §3
Mus musculus [4] = assay: Evaluated for the effect on spontaneous locomotor activity in mice by intraperitoneal (ip) administration relative to TRH
Mus musculus [5] = assay: Effect on pentobarbitol anesthesia (antagonist activity) in mice by intravenous (iv) administration relative to TRHC; Not active; assay type: functional, organism-based
Outline: (§5)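 Mouse CNS tests followed methods from the authors' earlier paper. The potency ratio versus TRH comes from dose-response data for the test compound and TRH using the parallel line assay method.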

Mus musculus [6] = assay: as §4; assay type: functional, organism-based; outline: as §5
Mus musculus [7] = assay: Evaluated for the effect on spontaneous locomotor activity in mice by intraperitoneal (ip) administration relative to TRHV; Not active
Mus musculus [8] = assay: as §2; assay type: functional, organism-based; outline: as §5
Mus musculus [9] = assay: Evaluated for the effect on spontaneous locomotor activity in mice by intraperitoneal (ip) administration relative to TRH; remark: listed apart in the source
Rattus norvegicus [10] = assay: The thyrotropin (TSH) releasing activity was measured as serum TSH at 0.5 ug/rat dose (i.v.); assay type: functional, organism-based
Outline: (§6)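 TSH release test in rats run as in the authors' earlier paper. Peptide given iv as μg/rat doses, 4–7 rats per group with a control group. Serum TSH reported in μg/100 mL as mean ± SE. Potency ratio versus TRH from parallel-line analysis of dose-response curves. Groups compared with control by two-tailed Student's t test.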

Rattus norvegicus [11] = assay: The thyrotropin (TSH) releasing activity was measured as serum TSH at 0.03125 ug/rat dose (i.v.); assay type: functional, organism-based; outline: as §6
[12] = Evaluated for the potency ratio from the dose-response curve of TRH and compound by the parallel line assay method.; assay type: functional; outline: as §6
Rattus norvegicus [13] = assay: The thyrotropin (TSH) releasing activity was measured as serum TSH at 0.125 ug/rat dose (i.v.); assay type: functional, organism-based; outline: as §6
Mus musculus [14] = assay: Effect on reserpine-induced hypothermia (antagonist activity) in mice by intraperitoneal (ip) administration relative to TRH; Nonactive; assay type: functional; outline: as §3
Mus musculus [15] = assay: Toxicity and mortality indicates the number of dead animals / number of animals used at the compound dose of 500 mg/kg by administering intravenously (iv) in 3 mice; assay type: functional; outline: as §1
Mus musculus [16] = assay: Toxicity and mortality indicates the number of dead animals / number of animals used at the compound dose of 500 mg/kg by administering intravenously (iv) in mice.; assay type: organism-based; design: dose 500 mg/kg, route intravenous; details: in vivo; outline: as §1

Compound | Mortality (Mus musculus [1]) | Activity (Mus musculus [2]) | Activity (Mus musculus [6]) | Activity (Mus musculus [8]) | Activity (Mus musculus [9]) | also measured
CCCCCN1C(=O)C[C@@H](C(=O)N[C@@H](Cc2c[nH]cn2)C(=O)N2CCC[C@H]2C(N)=O)NC1=O [listing 1 of 2 here] | 2 | – | – | – | – | –
NC(=O)[C@@H]1CCCN1C(=O)[C@H](Cc1c[nH]cn1)NC(=O)[C@@H]1CC(=O)N(CCF)C(=O)N1 [listing 1 of 2 here] | – | 1.2 | – | – | – | Activity (Mus musculus [3]): 4.1; Activity (Mus musculus [4]): 0.9
CN1C(=O)C[C@@H](C(=O)N[C@H](Cc2c[nH]cn2)C(=O)N2CCC[C@@H]2C(=O)OCc2ccccc2)NC1=O.Cl | 3 | – | inactive | – | – | Activity (Mus musculus [5]): inactive; Activity (Mus musculus [7]): inactive
NC(=O)[C@@H]1CCCN1C(=O)[C@H](Cc1c[nH]cn1)NC(=O)[C@@H]1CC(=O)N(Cc2ccccc2)C(=O)N1 [listing 1 of 2 here] | – | 1.4 | – | – | – | Activity (Mus musculus [3]): 6.8; Activity (Mus musculus [4]): 2.3
CCC[C@H](NC(=O)[C@@H]1CC(=O)N(C)C(=O)N1)C(=O)N1CCC[C@@H]1C(N)=O | 0 | – | inactive | inactive | inactive | –
CC(C)N1C(=O)C[C@@H](C(=O)N[C@@H](Cc2c[nH]cn2)C(=O)N2CCC[C@H]2C(N)=O)NC1=O [listing 1 of 2 here] | – | 1.9 | – | – | – | Activity (Mus musculus [3]): 11.5; Activity (Mus musculus [4]): 5
CCCCCCCCCCCCCCCCCCN1C(=O)C[C@@H](C(=O)N[C@H](Cc2c[nH]cn2)C(=O)N2CCC[C@@H]2C(N)=O)NC1=O | – | – | inactive | inactive | inactive | –
NC(=O)[C@@H]1CCCN1C(=O)[C@H](Cc1c[nH]cn1)NC(=O)[C@@H]1CCC(=O)N1 | – | – | – | – | – | Serum TSH (Rattus norvegicus [10]): 351 µg 100ml-1; Serum TSH (Rattus norvegicus [11]): 59.1 µg 100ml-1; Ratio [12]: 1; Serum TSH (Rattus norvegicus [13]): 115 µg 100ml-1
CN1C(=O)C[C@@H](C(=O)N[C@@H](Cc2c[nH]cn2)C(=O)N2CCC[C@H]2C(N)=O)N(C)C1=O [listing 1 of 2 here] | 0 | – | – | – | – | –
CN1C(=O)C[C@@H](C(=O)N[C@H](Cc2c[nH]cn2)C(=O)N2CCC[C@H]2C(N)=O)NC1=O | 0 | – | inactive | inactive | inactive | –
CNC(=O)[C@H]1CCCN1C(=O)[C@@H](Cc1c[nH]cn1)NC(=O)[C@@H]1CC(=O)N(C)C(=O)N1 | 0 | 0.6 | – | – | – | Activity (Mus musculus [14]): 0.9; Activity (Mus musculus [4]): 0.4
CCCCN1C(=O)C[C@@H](C(=O)N[C@@H](Cc2c[nH]cn2)C(=O)N2CCC[C@H]2C(N)=O)NC1=O [listing 1 of 2 here] | – | 0.8 | – | – | – | Activity (Mus musculus [3]): 1.8; Activity (Mus musculus [4]): 1.2
CCCN1C(=O)C[C@@H](C(=O)N[C@@H](Cc2c[nH]cn2)C(=O)N2CCC[C@H]2C(N)=O)NC1=O [listing 1 of 2 here] | 0 | – | – | – | – | –
CC(C)N1C(=O)C[C@@H](C(=O)N[C@@H](Cc2c[nH]cn2)C(=O)N2CCC[C@H]2C(N)=O)NC1=O [listing 2 of 2 here] | 0 | – | – | – | – | –
CCCCN1C(=O)CC(C(=O)N[C@@H](Cc2c[nH]cn2)C(=O)N2CCC[C@H]2C(N)=O)N(C)C1=O (stereo partly drawn) | 0 | – | inactive | inactive | inactive | –
NC(=O)[C@@H]1CCCN1C(=O)[C@H](Cc1c[nH]cn1)NC(=O)C1=NC(=O)NC(=O)C1 | 0 | 1.3 | – | – | – | Activity (Mus musculus [3]): 5.5; Activity (Mus musculus [4]): 3.1
CN1C(=O)C[C@@H](C(=O)N[C@H](Cc2c[nH]cn2)C(=O)OCc2ccccc2)NC1=O | 0 | – | inactive | inactive | inactive | –
NC(=O)[C@@H]1CCCN1C(=O)[C@H](Cc1c[nH]cn1)NC(=O)C1CC(=O)N(CCOCc2ccccc2)C(=O)N1 (mixture of isomers) | 0 | 0.4 | – | – | inactive | Activity (Mus musculus [3]): 1.1
CN(C)C(=O)[C@H]1CCCN1C(=O)[C@@H](Cc1c[nH]cn1)NC(=O)[C@@H]1CC(=O)N(C)C(=O)N1 | 0 | – | inactive | inactive | inactive | –
CN1C(=O)C[C@@H](C(=O)N[C@@H](Cc2c[nH]cn2)C(=O)N2CCC[C@H]2C(N)=O)NC1=O | – | 28.1 | – | – | – | Activity (Mus musculus [3]): 89.4; Mortality (Mus musculus [15]): 0; Activity (Mus musculus [4]): 60.6
CN1C(=O)NC(=O)C[C@H]1C(=O)N[C@@H](Cc1c[nH]cn1)C(=O)N1CCC[C@H]1C(N)=O | 0 | – | – | – | – | –

Compound | Mortality (Mus musculus [1]) | Activity (Mus musculus [2]) | Activity (Mus musculus [6]) | Activity (Mus musculus [8]) | Activity (Mus musculus [9]) | also measured
CN1C(=O)C[C@@H](C(=O)N[C@@H](Cc2c[nH]cn2)C(=O)N2CCC[C@H]2C(N)=O)N(C)C1=O [listing 2 of 2 here] | – | 1.2 | – | – | – | Activity (Mus musculus [3]): 0.5; Activity (Mus musculus [4]): 0.4
Cn1c(=O)cc(C(=O)N[C@@H](Cc2c[nH]cn2)C(=O)N2CCC[C@@H]2C(N)=O)[nH]c1=O | 0 | 0.4 | inactive | – | inactive | –
NC(=O)[C@@H]1CCCN1C(=O)[C@H](Cc1c[nH]cn1)NC(=O)C1CC(=O)N(CCO)C(=O)N1 (mixture of isomers) | 0 | – | inactive | inactive | inactive | –
COC(=O)[C@@H](Cc1c[nH]cn1)NC(=O)[C@@H]1CC(=O)N(C)C(=O)N1 | 0 | – | inactive | inactive | inactive | –
CN1C(=O)C[C@@H](C(=O)N[C@@H](Cc2c[nH]cn2)C(=O)N2CCC[C@@H]2C(N)=O)NC1=O | 0 | – | inactive | inactive | inactive | –
CN1C(=O)C[C@@H](C(=O)N[C@H](Cc2c[nH]cn2)C(=O)O)NC1=O | 0 | – | inactive | inactive | inactive | –
C=CCN1C(=O)C[C@@H](C(=O)N[C@@H](Cc2c[nH]cn2)C(=O)N2CCC[C@H]2C(N)=O)NC1=O [listing 1 of 2 here] | – | 4.4 | – | – | – | Activity (Mus musculus [3]): 4.7; Activity (Mus musculus [4]): 5.7
NC(=O)[C@@H]1CCCN1C(=O)[C@H](Cc1c[nH]cn1)NC(=O)[C@@H]1CC(=O)N(Cc2ccccc2)C(=O)N1 [listing 2 of 2 here] | 3 | – | – | – | – | –
CN1C(=O)C[C@@H](C(=O)N[C@H](Cc2c[nH]cn2)C(=O)N2CCC[C@@H]2C(=O)O)NC1=O | 0 | – | inactive | inactive | inactive | –
CCCCCN1C(=O)C[C@@H](C(=O)N[C@@H](Cc2c[nH]cn2)C(=O)N2CCC[C@H]2C(N)=O)NC1=O [listing 2 of 2 here] | – | 0.4 | – | – | – | –
NCCN1C(=O)CC(C(=O)N[C@@H](Cc2c[nH]cn2)C(=O)N2CCC[C@H]2C(N)=O)NC1=O (mixture of isomers) | 0 | – | inactive | inactive | inactive | –
CCCN1C(=O)C[C@@H](C(=O)N[C@@H](Cc2c[nH]cn2)C(=O)N2CCC[C@H]2C(N)=O)NC1=O [listing 2 of 2 here] | – | – | – | – | – | Activity (Mus musculus [4]): 0.7
NC(=O)[C@@H]1CCCN1C(=O)[C@H](Cc1c[nH]cn1)NC(=O)[C@@H]1CC(=O)N(CC(=O)O)C(=O)N1 | 0 | 0.1 | – | – | inactive | Activity (Mus musculus [3]): 0.1
CCCCCN1C(=O)C[C@@H](C(=O)N[C@H](Cc2c[nH]cn2)C(=O)N2CCC[C@@H]2C(N)=O)NC1=O | – | – | inactive | – | inactive | –
CN1C(=O)NC(=O)C[C@H]1C(=O)N[C@H](Cc1c[nH]cn1)C(=O)N1CCC[C@@H]1C(N)=O | – | – | inactive | inactive | inactive | –
NC(=O)[C@@H]1CCCN1C(=O)[C@H](Cc1c[nH]cn1)NC(=O)[C@@H]1CC(=O)N(CCF)C(=O)N1 [listing 2 of 2 here] | 1 | – | – | – | – | –
C=CCN1C(=O)C[C@@H](C(=O)N[C@@H](Cc2c[nH]cn2)C(=O)N2CCC[C@H]2C(N)=O)NC1=O [listing 2 of 2 here] | 1 | – | – | – | – | –
CCCCN1C(=O)C[C@@H](C(=O)N[C@@H](Cc2c[nH]cn2)C(=O)N2CCC[C@H]2C(N)=O)NC1=O [listing 2 of 2 here] | 1 | – | – | – | – | –
CN1C(=O)N(Cc2ccccc2)C(=O)CC1C(=O)N[C@@H](Cc1c[nH]cn1)C(=O)N1CCC[C@H]1C(N)=O (mixture of isomers) | 0 | – | inactive | inactive | inactive | –
CC(=O)O.CCCCCCCCCCCCCCCCCCN1C(=O)C[C@@H](C(=O)N[C@@H](Cc2c[nH]cn2)C(=O)N2CCC[C@H]2C(N)=O)NC1=O | – | – | – | – | – | Mortality (Mus musculus [16]): 1
